The values below come from ChEMBL document CHEMBL1133173, “Isoxazolines as potent antagonists of the integrin alpha(v)beta(3)” (J Med Chem, 2000).

This experiment has as its target Integrin alpha-V/beta-3 (Homo sapiens, UniProt P05106+P06756). The experiment in a line: Inhibition of vitronectin receptor (alpha V beta 3), expressed on human 293 cells, binding to immobilized fibrinogen. In kind it is cell-based, HEK293. The procedure, abridged:
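Human 293 cells stably transfected with human β3 plus a lacZ reporter (293β3z clone). Cells at 10⁶ viable cells/mL in MCDB131/20 mM HEPES pH 7.0 with 0.2% DMSO are preincubated with compound for 15 min at 37 °C. They are then added at 10⁵ cells/well to glycine-purified human fibrinogen-coated, BSA-blocked wells for 1 h at 37 °C, 5% CO₂. Adherent cells are lysed and β-galactosidase is read by chemiluminescence against a purified enzyme standard curve. Nonspecific binding is defined with 1 μM of a reference antagonist.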

A value given as a limit tells only on which side of the number the result lay.

Chain of Integrin alpha-V/beta-3 (P05106 27-788 limits assumed): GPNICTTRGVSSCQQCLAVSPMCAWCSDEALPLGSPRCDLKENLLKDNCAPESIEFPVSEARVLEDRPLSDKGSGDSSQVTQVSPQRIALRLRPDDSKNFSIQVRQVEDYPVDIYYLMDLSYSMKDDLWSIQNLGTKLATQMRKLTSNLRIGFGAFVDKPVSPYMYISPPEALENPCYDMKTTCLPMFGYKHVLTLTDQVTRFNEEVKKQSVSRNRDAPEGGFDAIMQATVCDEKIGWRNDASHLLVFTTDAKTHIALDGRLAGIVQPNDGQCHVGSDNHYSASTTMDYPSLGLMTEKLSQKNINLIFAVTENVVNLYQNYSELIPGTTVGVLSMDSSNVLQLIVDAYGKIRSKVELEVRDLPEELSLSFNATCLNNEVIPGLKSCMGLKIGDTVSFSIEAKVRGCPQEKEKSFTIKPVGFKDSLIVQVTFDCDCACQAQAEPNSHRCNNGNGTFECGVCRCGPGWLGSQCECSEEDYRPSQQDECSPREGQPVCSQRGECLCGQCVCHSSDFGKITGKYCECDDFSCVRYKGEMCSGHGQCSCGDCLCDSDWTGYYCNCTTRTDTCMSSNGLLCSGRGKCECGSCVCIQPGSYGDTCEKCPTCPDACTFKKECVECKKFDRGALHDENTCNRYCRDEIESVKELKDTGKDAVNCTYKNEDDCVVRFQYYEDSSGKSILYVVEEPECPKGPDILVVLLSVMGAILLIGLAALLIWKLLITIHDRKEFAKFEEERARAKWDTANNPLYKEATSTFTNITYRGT
Chain of Integrin alpha-V/beta-3 (P06756 31-889 limits assumed): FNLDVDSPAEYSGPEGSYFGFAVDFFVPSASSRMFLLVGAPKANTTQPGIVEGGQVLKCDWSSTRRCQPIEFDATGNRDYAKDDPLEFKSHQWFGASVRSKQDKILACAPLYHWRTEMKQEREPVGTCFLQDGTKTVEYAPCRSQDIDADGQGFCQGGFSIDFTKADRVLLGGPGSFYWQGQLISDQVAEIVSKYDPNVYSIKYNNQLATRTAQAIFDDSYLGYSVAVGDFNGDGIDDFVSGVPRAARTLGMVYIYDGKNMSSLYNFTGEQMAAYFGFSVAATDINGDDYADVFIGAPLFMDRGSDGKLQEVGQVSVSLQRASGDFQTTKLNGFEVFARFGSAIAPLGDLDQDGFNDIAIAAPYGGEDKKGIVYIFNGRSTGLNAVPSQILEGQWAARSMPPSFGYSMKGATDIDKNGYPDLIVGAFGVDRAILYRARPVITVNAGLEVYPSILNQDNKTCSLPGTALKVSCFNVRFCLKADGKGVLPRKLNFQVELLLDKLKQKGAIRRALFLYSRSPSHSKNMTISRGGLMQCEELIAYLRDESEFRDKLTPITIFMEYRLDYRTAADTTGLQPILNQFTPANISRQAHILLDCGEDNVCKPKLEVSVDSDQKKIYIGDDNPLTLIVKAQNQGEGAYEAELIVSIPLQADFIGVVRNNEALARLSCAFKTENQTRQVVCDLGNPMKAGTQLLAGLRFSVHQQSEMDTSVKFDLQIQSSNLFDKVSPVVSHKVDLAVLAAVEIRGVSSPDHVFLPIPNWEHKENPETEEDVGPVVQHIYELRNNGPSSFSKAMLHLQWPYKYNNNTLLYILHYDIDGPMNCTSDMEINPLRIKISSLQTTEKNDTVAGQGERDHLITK
Chain of Integrin alpha-V/beta-3 (P06756 891-1048 limits assumed): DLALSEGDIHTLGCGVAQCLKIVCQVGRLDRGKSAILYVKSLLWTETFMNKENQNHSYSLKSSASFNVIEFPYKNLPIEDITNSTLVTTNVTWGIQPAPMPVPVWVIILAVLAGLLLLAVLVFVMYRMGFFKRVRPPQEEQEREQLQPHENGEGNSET

For the molecule `N=C(N)c1ccc(C2=NO[C@@H](CC(=O)NCCC(=O)O)C2)cc1`, the IC50 was greater than 100000 nM.

On to `O=C(NC[C@H](NS(=O)(=O)c1c(Cl)cccc1Cl)C(=O)O)C1=NOC(CCCCNc2ncc[nH]2)C1` (stereo not given in full), for which the IC50 came to 18 nM.

As for `Cc1noc(C)c1S(=O)(=O)N[C@@H](CNC(=O)C1=NOC(CCCCNc2ncc[nH]2)C1)C(=O)O` (stereo not given in full), the IC50 was 73 nM.

Molecule `O=C(NC[C@H](NS(=O)(=O)c1c(Cl)cc(-c2ccccc2)cc1Cl)C(=O)O)C1=NOC(CCCCNc2ncc[nH]2)C1` (stereo not given in full) registered an IC50 of 4.6 nM. This IC50 is about 16-fold lower than that of the molecule before.

Regarding `O=C(NC[C@H](NS(=O)(=O)c1ccccc1)C(=O)O)C1=NOC(CCCCNc2ccccn2)C1` (stereo not given in full), the IC50 came to 81 nM.

In turn, `Cc1cc(C)c(S(=O)(=O)N[C@@H](CNC(=O)C2=NOC(CCNc3ncc[nH]3)C2)C(=O)O)c(C)c1` (stereo not given in full) registered an IC50 of 106 nM. This IC50 and that of the molecule before are within 1.5-fold of each other.

Take `Cc1cc(C)c(S(=O)(=O)N[C@@H](CNC(=O)C2=NOC(CCCCNc3nccc4ccccc34)C2)C(=O)O)c(C)c1` (stereo not given in full): the IC50 is greater than 1000 nM.

`Cc1cc(C)c(S(=O)(=O)N[C@@H](CNC(=O)C2=NOC(CCCCNC(N)=O)C2)C(=O)O)c(C)c1` (stereo not given in full): the IC50 was greater than 1000 nM.

In turn, `Cc1cc(C)c(S(=O)(=O)N[C@@H](CNC(=O)C2=NOC(CCCCNc3ccccn3)C2)C(=O)O)c(C)c1` (stereo not given in full) registered an IC50 of 54 nM.

`Cc1cc(C)c(S(=O)(=O)N[C@@H](CNC(=O)C2=NOC(CCCC(=O)Nc3ncc[nH]3)C2)C(=O)O)c(C)c1` (stereo not given in full) yielded an IC50 of 31 nM. Against the preceding molecule, the IC50 is about 1.7-fold lower.

The molecule `CN([C@@H](CNC(=O)C1=NOC(CCCCNc2ccccn2)C1)C(=O)O)S(=O)(=O)c1ccc(-c2ccccc2)cc1` (stereo not given in full) had an IC50 of 130 nM.

As for `Cc1cc(C)c(S(=O)(=O)N[C@H](CNC(=O)C2=NOC(CCCCNc3ncc[nH]3)C2)C(=O)O)c(C)c1` (stereo not given in full), the IC50 came out at 2800 nM. Compared with the last molecule, the IC50 is about 22-fold higher.

In turn, `O=C(NC[C@H](NS(=O)(=O)c1cccc2ccccc12)C(=O)O)C1=NOC(CCCCNc2ncc[nH]2)C1` (stereo not given in full) gave an IC50 of 51 nM.

`N[C@@H](CNC(=O)C1=NOC(CCCCNc2ncc[nH]2)C1)C(=O)O` (stereo not given in full) came in with an IC50 greater than 1000 nM.

For the molecule `Cc1cc(C)c(S(=O)(=O)N[C@@H](CNC(=O)C2=NOC(CCNC(=O)Nc3ncc[nH]3)C2)C(=O)O)c(C)c1` (stereo not given in full), the IC50 is 34 nM.

Regarding `Cc1cc(C)c(S(=O)(=O)N[C@@H](CNC(=O)C2=NOC(CCCCN=C(N)N)C2)C(=O)O)c(C)c1` (stereo not given in full), the IC50 turned out to be 169 nM.

`CC(C)c1ccc(S(=O)(=O)N[C@@H](CNC(=O)C2=NOC(CCCCNc3ccccn3)C2)C(=O)O)cc1` (stereo not given in full) displayed an IC50 of 170 nM. This IC50 and that of the molecule before are within 1.5-fold of each other.

The molecule `Cc1cccc(Cl)c1S(=O)(=O)N[C@@H](CNC(=O)C1=NOC(CCCCNc2ncc[nH]2)C1)C(=O)O` (stereo not given in full) showed an IC50 of 7.1 nM.

In the case of `O=C(NC[C@H](NS(=O)(=O)c1ccccc1)C(=O)O)C1=NOC(CCCCNc2ncc[nH]2)C1` (stereo in doubt; 3q), the IC50 worked out at 66 nM.

The molecule `O=C(NC[C@H](NS(=O)(=O)c1cccc2ccccc12)C(=O)O)C1=NOC(CCCCNc2ccccn2)C1` (stereo not given in full) registered a 50% inhibitory concentration (IC50) of 160 nM.

`Cc1cc(C)c(S(=O)(=O)N[C@@H](CNC(=O)C2=NOC(CCCCNc3cc4ccccc4cn3)C2)C(=O)O)c(C)c1` (stereo not given in full) showed an IC50 greater than 1000 nM.

The molecule `Cc1cc(C)c(S(=O)(=O)N[C@@H](CNC(=O)C2=NOC(CCCCNS(N)(=O)=O)C2)C(=O)O)c(C)c1` (stereo not given in full) displayed an IC50 greater than 1000 nM.

Molecule `Cc1cc(C)c(S(=O)(=O)N[C@@H](CNC(=O)C2=NOC(CCCc3c[nH]c(N)n3)C2)C(=O)O)c(C)c1` (stereo not given in full) displayed an IC50 of 46 nM.

Molecule `O=C(NC[C@H](NS(=O)(=O)c1ccc(-c2ccccc2)cc1)C(=O)O)C1=NOC(CCCCNc2ncc[nH]2)C1` (stereo not given in full) came in with an IC50 of 240 nM.

`Cc1cc(C)c(S(=O)(=O)N[C@@H](CNC(=O)C2=NOC(CCCCNC3=NCCN3)C2)C(=O)O)c(C)c1` (stereo not given in full) registered an IC50 of 62 nM. This IC50 lies about 3.9-fold lower than the previous one.

Molecule `Cc1cc(C)c(S(=O)(=O)N[C@@H](CNC(=O)C2=NOC(CCCCNc3ncc[nH]3)C2)C(=O)O)c(C)c1` (stereo not given in full) registered an IC50 of 15 nM.

On to `Cc1cc(-c2ccccc2)cc(C)c1S(=O)(=O)N[C@@H](CNC(=O)C1=NOC(CCCCNc2ncc[nH]2)C1)C(=O)O` (stereo not given in full), for which the IC50 was determined as 8.8 nM.

As to `Cc1cc(-c2ccccc2)cc(C)c1S(=O)(=O)N[C@@H](CNC(=O)C1=NOC(CCCCNc2ccccn2)C1)C(=O)O` (stereo not given in full), the IC50 turned out to be 44 nM. This IC50 is about 5-fold higher than that of the molecule before.

Molecule `Cc1cc(C)c(S(=O)(=O)N[C@@H](CNC(=O)C2=NOC(CCCc3cccc(N)n3)C2)C(=O)O)c(C)c1` (stereo not given in full) yielded an IC50 of 26 nM.

For the molecule `O=C(NC[C@H](NS(=O)(=O)c1ccccc1)C(=O)O)C1=NOC(CCCCNc2ncc[nH]2)C1` (stereo in doubt; 3cc), the IC50 worked out at 10.6 nM.
